Test [1] has as its system Rattus norvegicus. In words: Neurite length after administration (1 uM) in rat cortical neurons. Format: functional. The method in brief:
(§1)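 E18 Sprague-Dawley rat fetal cortical neurons were plated at 5000 cells/cm² on poly-L-lysine in DMEM with 10% FBS and penicillin/streptomycin for 24 h. They were then switched to serum-free Neurobasal with 2% B27 containing the sample, with 0.5% ethanol as vehicle control. Cells were fixed in PFA and stained with anti-MAP2 (1:1000, overnight, 4 °C) and peroxidase/DAB. Primary process length was averaged over 100 random neurons.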

Test [2] relates to Rattus norvegicus. In words: Neurite length after administration (0.1 uM) in rat cortical neurons. Format: functional. The method in brief: as §1

Regarding `C=CCc1ccc(O)c(-c2ccc(O)c(CC=C)c2)c1` [HONOKIOL], the Activity in the test with Rattus norvegicus [1] is 142 µm; in the test on Rattus norvegicus [2] it was 139 µm.

Regarding `C=CCc1cc(-c2cc(CCC)ccc2O)ccc1O`, the Activity was 120 µm in the test on Rattus norvegicus [1] and 103 µm in the test on Rattus norvegicus [2].

With `C=CCc1ccc(O)c(-c2ccc(OC)c(CC=C)c2)c1` [METHYLHONOKIOL], the Activity in the test on Rattus norvegicus [1] is 114 µm; with Rattus norvegicus [2] it was 113 µm.

In the case of `C=CCc1ccc(OC)c(-c2ccc(OC)c(CC=C)c2)c1`, the values for the Activity in the test on Rattus norvegicus [1] and with Rattus norvegicus [2] were 111 µm and 112 µm, respectively.

As to `C=CCc1ccc(OC)c(-c2ccc(O)c(CC=C)c2)c1`, the Activity in the test on Rattus norvegicus [1] is 123 µm; with Rattus norvegicus [2] it was 133 µm.

`C=CCc1ccc(O)c(-c2ccc(O)c(CCC)c2)c1`: the figures for the Activity with Rattus norvegicus [1] and with Rattus norvegicus [2] were 150 µm and 128 µm, respectively.

Regarding `CCCc1ccc(O)c(-c2ccc(O)c(CCC)c2)c1`, the Activity in the test on Rattus norvegicus [1] was 102 µm; in the test with Rattus norvegicus [2], 101 µm.
